37 variants from the RNAGym collection of RNA variant scans (doi:10.1126/science.aae0568) can be followed below.

To fix the notation:
B1: tRNA (parent)
chain: GUUCCGUUGGCGUAAUGGUAACGCGUCUCCCUCCUAAGGAGAAGACUGCGGGUUCGAGUCCCGUACGGAACG

This sample holds only a part of the variants without activity. A value given as a limit tells only on which side of the number the result lay.

Variants of B1 are the subject of the data set. Description: yeast fitness relative to wild type (ratio to wild type); higher = fitter; tRNA-Arg(CCU), competitive growth, 37 C, YPD. Summed up: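 Gene amplicons from the start population and from each of six end populations were read by 100-nucleotide paired-end sequencing. Those end populations came from pooled Saccharomyces cerevisiae strains carrying tRNA-Arg(CCU) gene variants at the native locus, competed in YPD at 37°C for 24 hours. Fitness relative to wild type was worked out from changes in genotype frequencies. Genotypes needed ≥ 100 starting reads, and estimates < 0.5 were set to 0.5.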
As for GUUCCGUUGGCGUAAUGGUUACGCGUCUCCCUCAUAAGGACAAGACUGCGGGUUCCAGUCCCGUACGGAACG, the yeast fitness was ≤ 0.5.
On to GUUCCGUUGGCGUUAUGGUAACGCGUCUCCCUCCGAAGGAGAAGACUGCGGGUUCGAGUCCCGUACGGAACG, for which the yeast fitness is ≤ 0.5.
The figure for GUACCGUUGGCGUAAUGGUAACGCGUCUUCAUCCUAAGGCGAAGACUGCGGGUUCGAGUCCCGUACGGAACG is 0.631.
Next, GUUGCGUUGGGGUAAUGGUAACGCGUCUACCUCCUAAGGGGAAGACUGCGGGUUCGAGUCCCGUACGGAACG: ≤ 0.5; GUUCCGUUGGCGUAAUGGUAACGCGUCUCCCUCCUAAGGAGAAGACUGCGGGUUCGAGUCACGUACGCAACG: 0.607.
The figure for GUUCCCCUCGCGUAAUGGUAACGCGUCUCCCUCCUAAGGAGAAGACUGUGGGUUCGAGUCCCGUACGGAACG is ≤ 0.5; for GUUCCGUUGACGUAAUGGUGACGCGUCUCCCUCCUAAGGAAAAGACUGUGGGAUCGAGUCCCGUAGGGAACG it is ≤ 0.5; for GUUUCGUUGGCGUAAUGGUAACGCGUCUCCCUCCUAAGGAGAAGAUUGCGGGUUCGAGUCCCGUACGGAGCG it is 0.772.
GUUCUGUUGGCGUAAUGGUAACGCGUCUCCCUCCUAAGGAAAAGACUGCGGGUUCCAGUCCGGUACGCAACG: the yeast fitness was ≤ 0.5.
The figure for GUUCCGAUGGCGUAAUGGUAACGCGUCUGCCUCCUCAGGAGAAGACUGCGGGUUCGAGUCCCGUACAGAACG is ≤ 0.5; for GUUCCGUUGGCGUAAUGGUAACGCGUCUCCCUCCUAAGGAGUAGACUGCGGGUUCGAGUCCCGUGCGGAACG it is 1.01.
GUUCCGUUGCCGUAAAGGUAACGCGUCUCUCUCCUAAGGAGAAGACUGCGGGUUCGGGUCCCGUACGGAACG: the yeast fitness was found to be 0.646.
Next, GUUCCGUUGGCGUAAUGGUACCGCGUCUCCCCCCUAAGGAGAAGACUGCGGGUUCGAGUCCCGAACGGAACG: 0.664.
Next, GUUCCGUUGGCGUAAUGGUAAUGCGUCUCCCUCCUAAGGAGAUGACUGCGGGUUGGAGUCUCGUACGGAACG: 0.659.
For the variant GUUCCGUUGGCGUAAUGGUAACGCGUCUCCCUCCUAAGGAGCGGACUGCGGGUUCGAGUCCCGUACGGAACG, the yeast fitness was 0.885.
The figure for GUUUCGUUGGCGUAAUGGUAACGCGUCUCCCUCCUAAGGAGAAGACUGCGGGUUCGAGUGUCGUACGAAACG is ≤ 0.5; for GUUCCAUUGGCGUACUGGUAACGCGUAUCCCUCCUAGGGAGAGGACUGCGGGUUCGAGUCCCGUACGGAACG it is ≤ 0.5; for GUUAGGUUGGCGUAAUGGUAACGCGUCUCCCUCCUAAGGAGAAGAGUGCGGGUUCGAGUCCCGUACGGAACG it is ≤ 0.5.
The figure for GUUCGGUUGGCGUACUGGUAACGCGUCACCCUCCUAAGGACAAGACUGCGGGUUCGAGUCCCGGACGGAACG is ≤ 0.5; for GUUCCGUUGGGGUAAUGGUAACGCGUCUCCCUUCUAAGGAGAAGACUGCGGGUUCGAGCCCCGUACGGAACG it is 0.66; for GAUCCGUUGCCGUAAUGGUAACGCGUCUCCCUCCUAAGGAGAAGACUGCGGGUUCGAGUCCCGUACGGAACG it is 0.673.
The figure for GUUCCGUUGGCGUAAUGGUAACGGGUCUCCCUCCUAAGGAGAAGACUGCGGGUUCGAGUCCCGUACGGAACG is 0.609.
As to GUUCUGCUGGCGUAAUGGUAACGCGUCUCCCUCCUAAGGUGAAGACUGCGGGUUCGAGUCCCCUACGGAACG, the yeast fitness is ≤ 0.5.
The figure for GUUCCGUUGGAGUAAUGGUAACGUGUCUCCCACCCAAGGAGAAGACUGCGGGUUCGAGCCCCGUACGGAACG is ≤ 0.5; for GUUCCGUUGGCGUAAUGGUAACGCGUCUCCCACCUAAGGAGAAGACUGCGGGUUCAAGUCCCGUACGGUACG it is 0.554.
On to GUUCCGUUGGCGUCAUGGUAACGCGUCUCCCUCUUAAGCAGAAGACUGCGGGUUCGAGUCCCGUACGGAUCG, for which the yeast fitness was ≤ 0.5.
The figure for GUUCCGUUGGCGUAAUGGUAACGCGUCUCCCUCCUAAGGAGAAGACUGAGGGUUCGAGUCCCGCACGGAACG is 0.86; for GUUCCGUUGGCGUAAUGGUAAUGUGUCUCCCUCCAAAGGAGCAGACUGCGGGUUCGCGUCCCGUACGGAACG it is 0.638; for GUUCCGUUGGCGUAAUGGUAACGUGUCUCCCUCCUAAGGAGAAGACUGCGGGUUGGAGUCCCGUACGGAUCG it is 0.698.
Take GUUCCGUUGGAGUAAUGGUAACGCGUCUCCCUCCUACGGAGAAGACUGGGGGUUCGAGUCCCGUAAGGAACG: the yeast fitness was ≤ 0.5.
For GUUCCGUUGGCGUGAUGGUAACGCGUCUCCCUCAUAACGAGAAGACUGCGGGUUCGAGUCCCGUACGGAACG, the yeast fitness was 0.676.
Next, GUUCCGUUGGCGUAAUGGUAACGCGUCUCCCUCCAAAGGAGAAGACUGCGGGUUAGAGUCCCGUACGGAACG: ≤ 0.5; GUUCCGUUCGCGUACUGGUAACGCGUCUCCCUCCUAAGGAGAAGAUUGCGGGUUCGAGUCCCGUACGGAACG: 0.592; GUUCCGUUGGCGUAAUGGUAACGGGUCUCCCUCCUAAGGAGAAGACUGCGGGUUCCAGAGCGGUACGGACCG: 0.617.
The figure for GUUCCGUCGGCGUAAUGGUAACGCCUCUGCCUCCUAAGGAGAAGACUGCGGGUUCGAGUCCCGUACGGAACG is ≤ 0.5; for GGUCCGUUGGCGUAAUCGUAACGCGUCUCCCUUCUAAGGAGAAGACAGCGGGUUCGAGUCCCGUACGGAACG it is 0.535.
The figure for GUUCCGUUGGCGUAAUGGUAACGCGUCUCCCUCAUAAGGAGAAGACUGCGGGUUCGAGUCCCAUACGGAACG is 0.621.
